According to ChEMBL document CHEMBL4261600 (Eur J Med Chem, 2018):
pIC50: −log10 of the molar value. The source made the active and inactive calls.

What was measured:
[1] = target: Serine/threonine-protein kinase RIO3 (Homo sapiens) (UniProt O14730); experiment: Binding affinity to wild-type human full length RIOK3 (M1 to E519 residues) expressed in bacterial expression system assessed as remaining unbound target protein level at 1000 nM by Kinomescan method relative to control
Outline: (§1)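 KINOMEscan competition binding profile across a panel of 468 kinases and mutants, with the inhibitor tested at a single concentration of 1 μM. Binding is reported as percent of control, meaning signal relative to a DMSO control.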

[2] = target: Platelet-derived growth factor receptor beta (Homo sapiens) (UniProt P09619); experiment: Binding affinity to wild-type human partial length PDGFRB (V582 to Y1009 residues) expressed in bacterial expression system assessed as remaining unbound target protein level at 1000 nM by Kinomescan method relative to control
Outline: (§2)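 KINOMEscan binding panel of 468 kinases/mutants. Inhibitor was tested at a single concentration of 1 μM. Binding is reported as percent of control, defined relative to a DMSO control.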

CDK7/Cyclin H/MNAT1 = CDK7/Cyclin H/MNAT1 (Homo sapiens, UniProt P50613); experiment: Inhibition of recombinant full length His-tagged human CDK7/cyclin H/MNAT1 expressed in baculovirus expression system
Sequence of CDK7/Cyclin H/MNAT1 (P51946 whole entry): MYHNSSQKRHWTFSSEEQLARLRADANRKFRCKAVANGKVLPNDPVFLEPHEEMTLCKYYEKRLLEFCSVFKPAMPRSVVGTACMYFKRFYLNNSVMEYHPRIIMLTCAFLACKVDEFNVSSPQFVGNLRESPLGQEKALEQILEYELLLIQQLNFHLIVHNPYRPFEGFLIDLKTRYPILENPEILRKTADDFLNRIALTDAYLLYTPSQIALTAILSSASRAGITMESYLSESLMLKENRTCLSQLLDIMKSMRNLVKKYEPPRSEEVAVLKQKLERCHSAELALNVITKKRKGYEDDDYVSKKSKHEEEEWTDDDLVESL
Sequence of CDK7/Cyclin H/MNAT1 (P50613 whole entry): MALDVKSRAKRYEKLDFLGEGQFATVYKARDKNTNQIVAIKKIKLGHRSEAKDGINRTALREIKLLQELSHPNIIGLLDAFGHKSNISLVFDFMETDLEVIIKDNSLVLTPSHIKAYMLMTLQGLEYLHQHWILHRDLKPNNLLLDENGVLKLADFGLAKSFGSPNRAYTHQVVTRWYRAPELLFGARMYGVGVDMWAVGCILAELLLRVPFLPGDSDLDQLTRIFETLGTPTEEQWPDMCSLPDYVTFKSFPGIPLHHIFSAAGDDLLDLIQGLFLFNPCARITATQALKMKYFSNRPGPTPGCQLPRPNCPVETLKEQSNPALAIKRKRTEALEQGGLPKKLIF
Sequence of CDK7/Cyclin H/MNAT1 (P51948 whole entry, further chain): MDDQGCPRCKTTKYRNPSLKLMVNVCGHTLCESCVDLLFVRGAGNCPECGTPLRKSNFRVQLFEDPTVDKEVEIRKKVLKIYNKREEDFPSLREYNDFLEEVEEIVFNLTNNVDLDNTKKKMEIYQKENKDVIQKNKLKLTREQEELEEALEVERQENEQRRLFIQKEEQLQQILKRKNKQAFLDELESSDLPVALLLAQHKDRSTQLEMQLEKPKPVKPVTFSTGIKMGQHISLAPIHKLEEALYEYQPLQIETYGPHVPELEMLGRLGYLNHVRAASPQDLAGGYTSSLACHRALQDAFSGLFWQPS

Canis familiaris = experiment: AUC (0 to infinity) in beagle dog at 10 mg/kg, po by LC-MS/MS analysis; format: ADME, organism-based, Canis lupus familiaris; set-up: dose 10 mg/kg, time infinity, route oral; conditions: in vivo
Outline: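 Non-compartmental PK. Male SD rats 190-210 g, mice and beagle dogs acclimatized one week, fasted 12 h with water, split into iv and po groups (mice 48, rats 6, dogs 6). iv 3/3/2 mg/kg (mice/rats/dogs); po 10/20/10 mg/kg; vehicle DMSO in 5% glucose water. Blood at 2 or 5 to 720 min; plasma protein-precipitated with methanol, caffeine internal standard, LC-MS/MS.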

[3] = Half life in Sprague-Dawley rat at 3 mg/kg, iv by LC-MS/MS analysis; format: ADME, organism-based; conditions: in vivo
[4] = target: Casein kinase I isoform gamma-2 (Homo sapiens) (UniProt P78368); experiment: Binding affinity to wild-type human full length CSNK1G2 (M1 to K415 residues) expressed in bacterial expression system assessed as remaining unbound target protein level at 1000 nM by Kinomescan method relative to control
Outline: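 KINOMEscan competitive binding profile at 1 μM inhibitor. Remaining target binding reported as percent of DMSO control.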

Homo sapiens = organism: Homo sapiens; experiment: Induction of apoptosis in human MEC1 cells assessed as decrease in BCL-2 level up to 3 uM after 2 hrs by immunoblotting analysis; format: functional, cell-based
[5] = target: Ribosomal protein S6 kinase alpha-5 (Homo sapiens) (UniProt O75582); experiment: Binding affinity to wild-type human partial length C-terminal RPS6KA5 kinase domain 2 (V390 to T718 residues) expressed in bacterial expression system assessed as remaining unbound target protein level at 1000 nM by Kinomescan method relative to control
Sequence of Ribosomal protein S6 kinase alpha-5 (Homo sapiens) (O75582 whole entry, looked up, the tested form may be a part): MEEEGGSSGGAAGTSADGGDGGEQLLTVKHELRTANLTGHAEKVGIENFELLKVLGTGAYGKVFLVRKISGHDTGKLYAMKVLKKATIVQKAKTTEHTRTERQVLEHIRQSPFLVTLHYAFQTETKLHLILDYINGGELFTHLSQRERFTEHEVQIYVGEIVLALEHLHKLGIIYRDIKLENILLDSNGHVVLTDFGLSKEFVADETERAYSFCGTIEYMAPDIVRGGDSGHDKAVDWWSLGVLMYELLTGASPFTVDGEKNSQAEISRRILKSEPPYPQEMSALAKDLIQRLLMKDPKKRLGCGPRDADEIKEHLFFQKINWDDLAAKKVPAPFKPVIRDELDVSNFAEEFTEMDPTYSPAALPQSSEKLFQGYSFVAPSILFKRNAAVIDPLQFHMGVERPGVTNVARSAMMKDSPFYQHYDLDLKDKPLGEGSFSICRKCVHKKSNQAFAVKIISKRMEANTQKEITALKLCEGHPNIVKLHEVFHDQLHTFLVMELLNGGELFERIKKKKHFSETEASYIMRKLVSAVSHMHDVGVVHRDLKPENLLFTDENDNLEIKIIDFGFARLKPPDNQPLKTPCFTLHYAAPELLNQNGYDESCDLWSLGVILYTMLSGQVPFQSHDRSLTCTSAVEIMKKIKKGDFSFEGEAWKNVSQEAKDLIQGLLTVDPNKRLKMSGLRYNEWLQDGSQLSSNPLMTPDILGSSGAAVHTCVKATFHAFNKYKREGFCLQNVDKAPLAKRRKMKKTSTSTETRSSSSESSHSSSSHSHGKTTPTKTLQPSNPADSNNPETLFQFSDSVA
Outline: (§3)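 Profiled in a KINOMEscan binding panel with the inhibitor at a single concentration of 1 μM. Binding to each kinase was read out as percent of control, relative to a DMSO control. Strong binders were defined as those with a percent control value below 1.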

[6] = target: Phosphatidylinositol 4,5-bisphosphate 3-kinase catalytic subunit alpha isoform (Homo sapiens) (UniProt P42336); experiment: Binding affinity to wild-type human partial length PIK3CA (R108 to N1068 residues) expressed in mammalian expression system assessed as remaining unbound target protein level at 1000 nM by Kinomescan method relative to control
[7] = target: Dual specificity tyrosine-phosphorylation-regulated kinase 2 (Homo sapiens) (UniProt Q92630); experiment: Binding affinity to wild-type human full length DYRK2 (M1 to S528 residues) expressed in mammalian expression system assessed as remaining unbound target protein level at 1000 nM by Kinomescan method relative to control; outline: as §1
[8] = target: Phosphorylase b kinase gamma catalytic chain, liver/testis isoform (Homo sapiens) (UniProt P15735); experiment: Binding affinity to wild-type human partial length PHKG2 (M1 to W300 residues) expressed in bacterial expression system assessed as remaining unbound target protein level at 1000 nM by Kinomescan method relative to control; outline: as §2
Sequence of Phosphorylase b kinase gamma catalytic chain, liver/testis isoform (Homo sapiens) (P15735 whole entry, the tested form may be a part, canonical isoform): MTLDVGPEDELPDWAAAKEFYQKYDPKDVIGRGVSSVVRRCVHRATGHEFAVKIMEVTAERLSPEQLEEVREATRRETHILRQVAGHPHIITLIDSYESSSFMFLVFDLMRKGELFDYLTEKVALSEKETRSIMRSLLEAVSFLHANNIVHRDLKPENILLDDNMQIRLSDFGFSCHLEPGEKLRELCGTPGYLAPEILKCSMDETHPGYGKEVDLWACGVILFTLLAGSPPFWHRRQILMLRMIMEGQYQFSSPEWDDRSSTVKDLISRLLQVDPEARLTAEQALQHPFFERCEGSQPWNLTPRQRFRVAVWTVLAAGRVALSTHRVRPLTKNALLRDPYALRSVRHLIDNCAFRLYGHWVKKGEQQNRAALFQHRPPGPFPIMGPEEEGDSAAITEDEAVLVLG

MV4-11 = experiment: Induction of apoptosis in human MV4-11 cells assessed as decrease in XIAP level up to 3 uM after 2 hrs by immunoblotting analysis; format: functional, cell-based
[9] = target: Serine/threonine-protein kinase SIK1 (Homo sapiens) (UniProt P57059); experiment: Binding affinity to wild-type human partial length SIK (M1 to Y304 residues) expressed in bacterial expression system assessed as remaining unbound target protein level at 1000 nM by Kinomescan method relative to control
[10] = target: SRSF protein kinase 2 (Homo sapiens) (UniProt P78362); experiment: Binding affinity to wild-type human full length SRPK2 (M1 to S686 residues) expressed in bacterial expression system assessed as remaining unbound target protein level at 1000 nM by Kinomescan method relative to control; outline: as §3
[11] = target: Ribosomal protein S6 kinase alpha-1 (Homo sapiens) (UniProt Q15418); experiment: Binding affinity to wild-type human partial length C-termianl RSK1 kinase domain 2 (P360 to L681 residues) expressed in bacterial expression system assessed as remaining unbound target protein level at 1000 nM by Kinomescan method relative to control; outline: as §3
Sequence of Ribosomal protein S6 kinase alpha-1 (Homo sapiens) (Q15418 whole entry, the tested form may be a part): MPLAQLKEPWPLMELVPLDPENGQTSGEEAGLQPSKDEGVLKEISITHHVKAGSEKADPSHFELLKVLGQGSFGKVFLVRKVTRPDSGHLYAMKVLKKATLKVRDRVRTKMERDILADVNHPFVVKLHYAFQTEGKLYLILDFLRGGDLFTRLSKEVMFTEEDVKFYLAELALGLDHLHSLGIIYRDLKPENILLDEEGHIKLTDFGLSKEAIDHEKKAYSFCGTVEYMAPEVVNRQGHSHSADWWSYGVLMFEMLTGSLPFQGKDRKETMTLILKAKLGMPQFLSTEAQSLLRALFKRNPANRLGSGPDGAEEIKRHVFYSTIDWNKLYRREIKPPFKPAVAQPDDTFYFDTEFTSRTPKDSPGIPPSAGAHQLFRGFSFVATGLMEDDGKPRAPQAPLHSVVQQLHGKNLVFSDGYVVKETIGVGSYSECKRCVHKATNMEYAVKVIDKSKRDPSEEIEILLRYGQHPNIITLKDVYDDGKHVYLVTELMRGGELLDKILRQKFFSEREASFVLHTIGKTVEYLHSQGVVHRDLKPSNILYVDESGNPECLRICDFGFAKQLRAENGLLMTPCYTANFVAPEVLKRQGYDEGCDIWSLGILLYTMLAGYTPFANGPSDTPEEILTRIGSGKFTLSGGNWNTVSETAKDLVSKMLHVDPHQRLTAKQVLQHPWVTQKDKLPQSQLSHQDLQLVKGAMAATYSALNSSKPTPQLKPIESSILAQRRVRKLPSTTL

[12] = Antiproliferative activity against Chinese hamster CHL cells after 72 hrs by Celltiter-Glo assay; conditions: Cricetulus griseus
[13] = target: Cyclin-dependent kinase 18 (Homo sapiens) (UniProt Q07002); experiment: Binding affinity to wild-type human full length PCTK3 (M3 to F474 residues) expressed in bacterial expression system assessed as remaining unbound target protein level at 1000 nM by Kinomescan method relative to control; outline: as §1
[14] = target: STE20/SPS1-related proline-alanine-rich protein kinase (Homo sapiens) (UniProt Q9UEW8); experiment: Binding affinity to wild-type human partial length STK39 (P43 to I357 residues) expressed in mammalian expression system assessed as remaining unbound target protein level at 1000 nM by Kinomescan method relative to control
[15] = target: Phosphatidylinositol 4,5-bisphosphate 3-kinase catalytic subunit gamma isoform (Homo sapiens) (UniProt P48736); experiment: Binding affinity to wild-type human partial length PIK3CG (S144 to A1102 residues) expressed in mammalian expression system assessed as remaining unbound target protein level at 1000 nM by Kinomescan method relative to control
Sequence of Phosphatidylinositol 4,5-bisphosphate 3-kinase catalytic subunit gamma isoform (Homo sapiens) (P48736 whole entry, looked up, the tested form may be a part, canonical isoform): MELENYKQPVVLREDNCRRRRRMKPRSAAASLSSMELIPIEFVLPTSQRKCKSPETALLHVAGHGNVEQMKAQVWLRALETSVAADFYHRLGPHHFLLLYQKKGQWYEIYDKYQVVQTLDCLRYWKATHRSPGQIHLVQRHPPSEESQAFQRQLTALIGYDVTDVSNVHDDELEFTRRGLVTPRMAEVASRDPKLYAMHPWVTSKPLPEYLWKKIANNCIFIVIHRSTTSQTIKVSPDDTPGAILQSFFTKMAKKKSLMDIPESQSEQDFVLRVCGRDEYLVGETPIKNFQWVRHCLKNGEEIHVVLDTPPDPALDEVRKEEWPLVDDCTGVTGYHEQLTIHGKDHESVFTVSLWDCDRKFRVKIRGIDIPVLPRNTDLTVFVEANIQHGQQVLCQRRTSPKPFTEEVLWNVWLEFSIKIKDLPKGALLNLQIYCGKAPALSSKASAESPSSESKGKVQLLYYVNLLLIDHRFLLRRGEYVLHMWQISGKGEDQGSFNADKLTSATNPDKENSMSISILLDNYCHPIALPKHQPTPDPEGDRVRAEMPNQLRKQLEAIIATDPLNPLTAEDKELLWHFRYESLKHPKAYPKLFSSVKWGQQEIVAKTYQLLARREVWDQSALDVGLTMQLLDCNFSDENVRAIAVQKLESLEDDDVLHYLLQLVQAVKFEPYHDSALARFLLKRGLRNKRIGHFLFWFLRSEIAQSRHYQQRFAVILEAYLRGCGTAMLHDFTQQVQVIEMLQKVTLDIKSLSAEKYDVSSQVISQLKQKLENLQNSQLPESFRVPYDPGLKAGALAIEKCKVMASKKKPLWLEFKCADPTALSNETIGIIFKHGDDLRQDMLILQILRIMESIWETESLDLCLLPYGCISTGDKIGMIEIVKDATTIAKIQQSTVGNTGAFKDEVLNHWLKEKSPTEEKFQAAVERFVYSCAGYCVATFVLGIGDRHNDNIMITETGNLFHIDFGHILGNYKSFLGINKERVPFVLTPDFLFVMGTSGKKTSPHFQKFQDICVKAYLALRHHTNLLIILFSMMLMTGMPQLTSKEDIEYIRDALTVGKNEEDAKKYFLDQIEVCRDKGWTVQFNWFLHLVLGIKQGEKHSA

[16] = target: Macrophage colony-stimulating factor 1 receptor (Homo sapiens) (UniProt P07333); experiment: Binding affinity to wild-type human partial length CSF1R (I564 to S939 residues) expressed in bacterial expression system assessed as remaining unbound target protein level at 1000 nM by Kinomescan method relative to control
[17] = target: RAC-gamma serine/threonine-protein kinase (Homo sapiens) (UniProt Q9Y243); experiment: Binding affinity to wild-type human partial length AKT3 expressed in bacterial expression system assessed as remaining unbound target protein level at 1000 nM by Kinomescan method relative to control; outline: as §3
Sequence of RAC-gamma serine/threonine-protein kinase (Homo sapiens) (Q9Y243 whole entry, the tested form may be a part): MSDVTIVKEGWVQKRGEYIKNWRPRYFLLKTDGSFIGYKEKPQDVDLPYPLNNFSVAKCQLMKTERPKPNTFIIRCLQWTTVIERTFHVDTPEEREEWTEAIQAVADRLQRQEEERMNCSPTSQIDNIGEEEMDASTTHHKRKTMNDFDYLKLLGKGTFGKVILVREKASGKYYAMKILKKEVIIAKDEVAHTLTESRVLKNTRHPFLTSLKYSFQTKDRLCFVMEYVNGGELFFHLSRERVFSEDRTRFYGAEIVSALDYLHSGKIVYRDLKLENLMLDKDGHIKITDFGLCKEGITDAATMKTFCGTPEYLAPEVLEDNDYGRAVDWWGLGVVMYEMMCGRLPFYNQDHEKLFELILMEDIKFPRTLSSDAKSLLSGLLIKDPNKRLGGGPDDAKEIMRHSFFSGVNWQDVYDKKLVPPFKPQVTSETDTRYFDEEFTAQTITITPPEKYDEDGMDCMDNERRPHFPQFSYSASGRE

[18] = target: Dual specificity mitogen-activated protein kinase kinase 4 (Homo sapiens) (UniProt P45985); experiment: Binding affinity to wild-type human partial length MEK4 (S84 to D399 residues) expressed in mammalian expression system assessed as remaining unbound target protein level at 1000 nM by Kinomescan method relative to control; outline: as §2

Sequence of Serine/threonine-protein kinase RIO3 (Homo sapiens) (O14730 whole entry, the tested form may be a part): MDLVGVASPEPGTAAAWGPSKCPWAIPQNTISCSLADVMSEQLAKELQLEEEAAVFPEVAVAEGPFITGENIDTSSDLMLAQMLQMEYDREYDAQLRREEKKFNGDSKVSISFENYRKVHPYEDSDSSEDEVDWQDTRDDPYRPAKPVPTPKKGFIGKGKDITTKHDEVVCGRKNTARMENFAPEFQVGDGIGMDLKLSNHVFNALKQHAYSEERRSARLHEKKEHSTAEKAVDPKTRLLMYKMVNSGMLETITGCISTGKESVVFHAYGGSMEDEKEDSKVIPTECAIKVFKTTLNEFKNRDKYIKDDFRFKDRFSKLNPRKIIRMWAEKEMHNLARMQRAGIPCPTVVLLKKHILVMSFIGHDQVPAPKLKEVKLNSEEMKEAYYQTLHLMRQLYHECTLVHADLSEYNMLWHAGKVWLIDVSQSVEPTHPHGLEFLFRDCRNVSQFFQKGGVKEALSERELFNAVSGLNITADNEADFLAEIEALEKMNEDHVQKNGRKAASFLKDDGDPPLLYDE

**Q.** Which Activity [1] does the source give for `COCCN[C@H]1CC[C@H](Nc2cc(-c3csc(NCC4(C#N)CCOCC4)n3)c(Cl)cn2)CC1` here?
**A.** 99%

**Q.** What about the Activity [2] of the same compound?
**A.** 91%

**Q.** And the pIC50 (CDK7/Cyclin H/MNAT1)?
**A.** 5.76

**Q.** What about the AUC (Canis familiaris) of the same compound?
**A.** 16735.55 ng·h/mL

**Q.** And the half-life [3]?
**A.** 408 min

**Q.** What about the Activity [4] of the same compound?
**A.** 73%

**Q.** And the Activity (Homo sapiens)?
**A.** inactive

**Q.** What about the Activity [5] of the same compound?
**A.** 76%

**Q.** And the Activity [6]?
**A.** 95%

**Q.** What about the Activity [7] of the same compound?
**A.** 5.2%

**Q.** What about the Activity [8] of the same compound?
**A.** 99%

**Q.** What about the Activity (MV4-11) of the same compound?
**A.** inactive

**Q.** What about the Activity [9] of the same compound?
**A.** 93%

**Q.** What about the Activity [10] of the same compound?
**A.** 100%

**Q.** What about the Activity [11] of the same compound?
**A.** 100%

**Q.** What about the GI50 [12] of the same compound?
**A.** 1200 nM

**Q.** What about the Activity [13] of the same compound?
**A.** 49%

**Q.** And the Activity [14]?
**A.** 57%

**Q.** And the Activity [15]?
**A.** 99%

**Q.** What about the Activity [16] of the same compound?
**A.** 87%

**Q.** And the Activity [17]?
**A.** 100%

**Q.** What about the Activity [18] of the same compound?
**A.** 99%
